Results collected from several papers.
Each line is one published result; the experiments were not run side by side.
Cell line: HepG2
Read-out: cell growth or viability

Structure (SMILES)	method	time	CC50
CN(CC(=O)Nc1ccc(N(C)c2ccc(Cl)cc2)c(Cl)c1)c1ccccc1N1CCCC1=O	ATP luminescence	48 h	> 40 µM
c1cc(-c2ccc3ncnc(NC4CCOCC4)c3c2)cc(N2CCOCC2)c1	MTT	48 h	26 µM
CC(=O)[C@]1(O)Cc2c(O)c3c(c(O)c2[C@@H](O[C@H]2C[C@H](N)[C@H](O)[C@H](C)O2)C1)C(=O)c1ccccc1C3=O	ATP luminescence	72 h	0.14 µM
CN1CCN(c2cccc(-c3ccc4ncnc(Nc5ccc(Cl)c(Cl)c5)c4c3)c2)CC1	MTT	48 h	14 µM
N=C(CC(O)c1nc2cc(F)ccc2c2ccc(F)cc12)Nc1ccc(F)cc1 (centres unmarked)	neutral red	24 h	19.4 µM
CC(C)N(c1ccc(NC(=O)CN(C)c2ccccc2N2CCCC2=O)cc1)c1ccc(Cl)c(F)c1	ATP luminescence	48 h	> 40 µM
FC(F)(F)c1cc(Nc2ncnc3ccc(-c4cccc(N5CCOCC5)c4)cc23)ccc1Cl	MTT	48 h	29 µM
Cc1ccc(N(C)c2ccc(NC(=O)CN(C)c3cccnc3N3CCCC3=O)cc2)cc1	ATP luminescence	48 h	> 40 µM
C[n+]1cc2c3c(ccc2c2ccc4cc5c(cc4c21)OCO5)OCO3	ATP luminescence	72 h	9.44 µM
N=C(CC(O)c1nc2ccccc2c2ccccc12)Nc1ccc(F)cc1 (centres unmarked)	neutral red	24 h	48.5 µM
CN1CCN(c2cccc(-c3ccc4ncnc(Nc5ccc([N+](=O)[O-])c(C(F)(F)F)c5)c4c3)c2)CC1	MTT	48 h	34 µM
N=C(CC(O)c1nc2ccccc2c2ccc(Cl)cc12)Nc1ccc(F)cc1 (centres unmarked)	neutral red	24 h	> 25 µM
CC(C)N(c1ccc(C#N)cc1)c1ccc(NC(=O)CN(C)c2ccccc2N2CCCC2=O)cn1	ATP luminescence	48 h	> 40 µM
CCCCCCNc1nc(NC2CCN(C)CC2)c2cc(OC)c(OC)cc2n1	ATP luminescence	72 h	2.03 µM
CCCCN(c1ccc(C)cc1)c1ccc(NC(=O)CN(C)c2ccccc2N2CCCC2=O)cc1	ATP luminescence	48 h	> 40 µM
O=C1c2ccccc2C(=O)c2c(NCCc3ccc(O)cc3)ccc(NCCc3ccc(O)cc3)c21	ATP luminescence	72 h	16.1 µM
Clc1ccc(Nc2ncnc3ccc(-c4cccc(N5CCOCC5)c4)cc23)cc1Cl	MTT	48 h	> 40 µM
